21 compounds from ChEMBL document CHEMBL3616464, “One-pot synthesis of podophyllotoxin-thiourea congeners by employing NH₂SO₃H/NaI: Anticancer activity, DNA topoisomerase-II inhibition, and apoptosis inducing agents” (Bioorg Med Chem Lett, 2015) can be followed below.

Structures are written as SMILES. Calls of active or inactive are those of the source. The rule behind the calls is not given here.

The subject of data set [1] is A549. Put plainly: Cytotoxicity against human A549 cells after 48 hrs by MTT assay. To be noted: A549, 48 h. It counts as functional, cell-based. A general note: Tetrazolium assays rely on reduction of a dye to a coloured formazan, in cell work by metabolically active cells.
The test system of data set [2] is HGC. Put plainly: Cytotoxicity against human HGC cells at 100 uM after 48 hrs by MTT assay. In kind it is functional, cell-based.
Data set [3] relates to MDA-MB-231. Put plainly: Cytotoxicity against human MDA-MB-231 cells at 100 uM after 48 hrs by MTT assay. In kind it is functional, cell-based.
In data set [4] the test system is DU-145. The experiment in a line: Cytotoxicity against human DU145 cells at 100 uM after 48 hrs by MTT assay. In kind it is functional, cell-based.
Data set [5] deals with LNCaP. The experiment in a line: Cytotoxicity against human LNCAP cells at 100 uM after 48 hrs by MTT assay. In kind it is functional, cell-based.
The subject of data set [6] is A549. The experiment in a line: Cytotoxicity against human A549 cells at 100 uM after 48 hrs by MTT assay. It counts as functional, cell-based.
The nature of data set [7]: Cytotoxicity against human RWPE1 cells at 100 uM after 48 hrs by MTT assay. As to conditions: rwpe-1, 48 h. In kind it is cell-based.
Data set [8] concerns DU-145. The experiment in a line: Cytotoxicity against human DU145 cells after 48 hrs by MTT assay. In kind it is functional, cell-based. To be noted: DU-145, 48 h.
A short description of data set [9]: Therapeutic index, ratio of IC50 for human RWPE1 cells to IC50 for human LNCAP cells. It counts as cell-based. To be noted: RWPE1 cells versus LNCAP cells, read-out: Ratio IC50. Summed up: (§1)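 Selectivity expressed as the fold by which the IC50 in normal prostate epithelial RWPE-1 cells exceeds the IC50 in the prostate cancer line (DU-145 or LNCaP).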
A short description of data set [10]: Therapeutic index, ratio of IC50 for human RWPE1 cells to IC50 for human DU145 cells. In kind it is cell-based. As to conditions: RWPE1 cells versus DU145 cells, read-out: Ratio IC50. Summed up: as §1
Data set [11] relates to LNCaP. The experiment in a line: Cytotoxicity against human LNCAP cells after 48 hrs by MTT assay. It counts as functional, cell-based.
Data set [12] in a line: Cytotoxicity against human RWPE1 cells after 48 hrs by MTT assay. In kind it is cell-based. As to conditions: RWPE-1, 48 h.
Data set [13] can be described thus: Cytotoxicity against human HGC cells after 48 hrs by MTT assay. It counts as functional, cell-based.
Data set [14] relates to MDA-MB-231. The experiment in a line: Cytotoxicity against human MDA-MB-231 cells after 48 hrs by MTT assay. In kind it is functional, cell-based. To be noted: MDA-MB-231, 48 h.
The target of data set [15] is DNA topoisomerase 2-alpha (Homo sapiens) (UniProt P11388). Put plainly: Inhibition of topoisomerase-2 (unknown origin) using kDNA assessed as increase of catenated kDNA level at 100 uM after 10 mins using ethidium bromide staining by agarose gel electrophoresis. In a few lines:
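Drug-screening kit decatenation assay: catenated DNA incubated with topoisomerase II (5 units) and test agent, with etoposide as reference. Products were resolved by gel and visualised. Inhibition was judged by catenated DNA remaining in the wells, compared with nicked circular, relaxed circular or linear DNA forms.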

The term IC50 denotes the concentration needed to halve the response being measured. Higher therefore signals a need for much substance.

DNA topoisomerase 2-alpha (Homo sapiens), sequence (P11388 whole entry): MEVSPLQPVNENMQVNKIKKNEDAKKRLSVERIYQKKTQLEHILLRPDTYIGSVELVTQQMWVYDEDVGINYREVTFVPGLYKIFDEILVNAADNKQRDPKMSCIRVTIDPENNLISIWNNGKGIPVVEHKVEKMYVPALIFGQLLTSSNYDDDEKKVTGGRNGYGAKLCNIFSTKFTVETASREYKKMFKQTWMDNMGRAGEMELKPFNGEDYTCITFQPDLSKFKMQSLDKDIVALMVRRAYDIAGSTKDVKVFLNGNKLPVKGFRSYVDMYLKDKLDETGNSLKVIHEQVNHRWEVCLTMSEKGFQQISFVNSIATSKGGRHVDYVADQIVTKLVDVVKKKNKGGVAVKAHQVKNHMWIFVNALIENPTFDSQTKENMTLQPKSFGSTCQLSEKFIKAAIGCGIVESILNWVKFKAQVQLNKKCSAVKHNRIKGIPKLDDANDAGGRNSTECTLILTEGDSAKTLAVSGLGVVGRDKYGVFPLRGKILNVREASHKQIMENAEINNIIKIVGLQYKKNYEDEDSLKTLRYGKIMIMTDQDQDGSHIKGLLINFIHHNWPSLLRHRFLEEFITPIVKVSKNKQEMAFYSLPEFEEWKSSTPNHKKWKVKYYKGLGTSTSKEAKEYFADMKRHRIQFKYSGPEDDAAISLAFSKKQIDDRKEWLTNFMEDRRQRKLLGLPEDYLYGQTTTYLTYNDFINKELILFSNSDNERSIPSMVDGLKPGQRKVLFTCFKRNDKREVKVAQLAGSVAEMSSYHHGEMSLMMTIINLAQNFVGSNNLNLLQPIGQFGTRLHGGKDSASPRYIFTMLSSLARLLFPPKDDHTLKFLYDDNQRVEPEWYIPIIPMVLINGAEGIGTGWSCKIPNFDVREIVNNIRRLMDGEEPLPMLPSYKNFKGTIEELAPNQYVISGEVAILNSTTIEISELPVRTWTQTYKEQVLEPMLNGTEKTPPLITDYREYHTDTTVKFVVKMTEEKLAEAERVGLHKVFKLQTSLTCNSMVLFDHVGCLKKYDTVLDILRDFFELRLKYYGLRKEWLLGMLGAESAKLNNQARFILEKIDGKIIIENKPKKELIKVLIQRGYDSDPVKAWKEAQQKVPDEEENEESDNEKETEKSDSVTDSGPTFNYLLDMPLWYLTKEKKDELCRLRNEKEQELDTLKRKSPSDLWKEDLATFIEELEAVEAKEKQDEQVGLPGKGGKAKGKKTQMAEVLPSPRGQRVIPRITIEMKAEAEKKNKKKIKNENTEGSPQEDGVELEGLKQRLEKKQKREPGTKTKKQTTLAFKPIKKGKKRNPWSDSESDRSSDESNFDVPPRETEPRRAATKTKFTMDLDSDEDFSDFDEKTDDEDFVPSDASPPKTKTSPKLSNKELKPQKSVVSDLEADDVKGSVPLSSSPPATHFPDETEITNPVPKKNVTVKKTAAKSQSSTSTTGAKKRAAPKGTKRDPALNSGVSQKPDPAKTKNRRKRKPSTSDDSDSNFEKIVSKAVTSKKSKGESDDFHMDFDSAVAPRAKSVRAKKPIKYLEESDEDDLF

Take `COc1cc([C@@H]2c3cc4c(cc3[C@H](O)[C@H]3COC(=O)[C@H]23)OCO4)cc(OC)c1OC` [PODOFILOX]: in [1], the IC50 turned out to be 129 µM.
As for `COc1cc([C@@H]2c3cc4c(cc3[C@@H](NC(=S)Nc3cccc(F)c3)[C@H]3COC(=O)[C@H]23)OCO4)cc(OC)c1OC`, the outcome in [2], in data set [3], in data set [4], in data set [5] and in data set [6] was inactive. The Activity entry in data set [7] is reported as “Non-toxic”.
With `COc1cc([N+](=O)[O-])ccc1NC(=S)N[C@@H]1c2cc3c(cc2[C@@H](c2cc(OC)c(OC)c(OC)c2)[C@H]2C(=O)OC[C@@H]21)OCO3`, the result in [2], in [3], in data set [4], in [5] and in [6] was inactive. Also, in [7], the Activity entry is reported as “Non-toxic”.
As to `COc1cc([C@@H]2c3cc4c(cc3[C@@H](NC(=S)Nc3c(C)cc(C)cc3C)[C@H]3COC(=O)[C@H]23)OCO4)cc(OC)c1OC`, the 50% inhibitory concentration (IC50) in data set [8] is 10.6 µM; in data set [11] it was 39.8 µM; in data set [12] it was 71.7 µM; in data set [13], 60.3 µM; in [14], 19.4 µM. Also, the selectivity ratio was 1.8 in data set [9] and 6.8 in data set [10]. Moreover, the outcome in data set [6] was inactive.
With `COc1cc([C@@H]2c3cc4c(cc3[C@@H](NC(=S)Nc3cccc(C(F)(F)F)c3)[C@H]3COC(=O)[C@H]23)OCO4)cc(OC)c1OC`, the IC50 in [8] is 21 µM; in [11], 22.2 µM; in data set [12], above 100 µM; in data set [13] it was 12.9 µM; in data set [14], 17.9 µM. Besides, in data set [6], the result was inactive.
For `COc1ccc(NC(=S)N[C@@H]2c3cc4c(cc3[C@@H](c3cc(OC)c(OC)c(OC)c3)[C@H]3C(=O)OC[C@@H]32)OCO4)cc1OC`, the IC50 was 58.8 µM in data set [8]; above 100 µM in data set [11]; 65.5 µM in data set [1]; above 100 µM in [12]; 23.7 µM in data set [13]; above 100 µM in [14].
On to `COc1cc([C@@H]2c3cc4c(cc3[C@@H](NC(=S)Nc3ccc(OCc5ccccc5)cc3)[C@H]3COC(=O)[C@H]23)OCO4)cc(OC)c1OC`, for which the outcome in data set [2], in [3], in data set [4], in data set [5] and in data set [6] was inactive. In addition, the Activity entry in [7] was “Non-toxic”.
On to `COc1cc(NC(=S)N[C@@H]2c3cc4c(cc3[C@@H](c3cc(OC)c(OC)c(OC)c3)[C@H]3C(=O)OC[C@@H]32)OCO4)ccc1[N+](=O)[O-]`, for which the result in [2], in [3], in data set [4], in data set [5] and in [6] was inactive. The Activity result in data set [7] is given as “Non-toxic”.
With `COc1cc([C@@H]2c3cc4c(cc3[C@@H](NC(=S)Nc3ccc(Cl)c(Cl)c3)[C@H]3COC(=O)[C@H]23)OCO4)cc(OC)c1OC`, the IC50 in data set [8] was 14.1 µM; in data set [11], 20 µM; in data set [12] it was above 100 µM; in data set [13], 86.1 µM; in data set [14] it was 11.9 µM. For the same compound, in [6], the outcome was inactive.
Take `COc1cc([C@@H]2c3cc4c(cc3[C@@H](O[C@@H]3O[C@@H]5CO[C@@H](C)O[C@H]5[C@H](O)[C@H]3O)[C@H]3COC(=O)[C@H]23)OCO4)cc(OC)c1O` [ETOPOSIDE]: the 50% inhibitory concentration (IC50) in data set [8] stood at 5.21 µM; in data set [11], 50.3 µM; in data set [1] it was 38.5 µM; in [12], 27.6 µM; in data set [13], 10.9 µM; in data set [14], 49.4 µM. For the same compound, the selectivity ratio in data set [10] was 5.3. For the same compound, the inhibition result in data set [15] is “Active”.
As to `COc1ccc(OC)c(NC(=S)N[C@@H]2c3cc4c(cc3[C@@H](c3cc(OC)c(OC)c(OC)c3)[C@H]3C(=O)OC[C@@H]32)OCO4)c1`, the outcome in [2], in data set [3], in [4], in data set [5] and in data set [6] was inactive. In addition, the Activity entry in [7] is listed as “Non-toxic”.
Turning to `CCOC(=O)c1ccc(NC(=S)N[C@@H]2c3cc4c(cc3[C@@H](c3cc(OC)c(OC)c(OC)c3)[C@H]3C(=O)OC[C@@H]32)OCO4)cc1`, the half-maximal inhibitory concentration (IC50) is 2.37 µM in data set [8]; 5.49 µM in data set [11]; above 100 µM in [1]; 64 µM in data set [12]; 45.4 µM in [13]; above 100 µM in data set [14]. The values for the selectivity ratio in [9] and in data set [10] were 11.6 and 27, respectively.
Turning to `COc1cc([C@@H]2c3cc4c(cc3[C@@H](NC(=S)Nc3ccc(C(C)C)cc3)[C@H]3COC(=O)[C@H]23)OCO4)cc(OC)c1OC`, the IC50 is 59.9 µM in [8]; 84.8 µM in [11]; 62 µM in [1]; above 100 µM in [12]; above 100 µM in data set [13]; above 100 µM in [14].
Take `COc1ccc(NC(=S)N[C@@H]2c3cc4c(cc3[C@@H](c3cc(OC)c(OC)c(OC)c3)[C@H]3C(=O)OC[C@@H]32)OCO4)c([N+](=O)[O-])c1`: the IC50 in [8] came out at 12.2 µM; in data set [11], 25.6 µM; in data set [1] it was 35.1 µM; in data set [12] it was 78.4 µM; in [13], 33.4 µM; in [14], 39.8 µM. Moreover, the figures for the selectivity ratio in data set [9] and in data set [10] were 3.1 and 6.4, respectively.
For the compound `COc1ccc(NC(=S)N[C@@H]2c3cc4c(cc3[C@@H](c3cc(OC)c(OC)c(OC)c3)[C@H]3C(=O)OC[C@@H]32)OCO4)c(OC)c1`, the result in data set [2], in data set [3], in data set [4], in data set [5] and in data set [6] was inactive. Besides, the Activity entry in [7] is “Non-toxic”.
As for `COc1cc([C@@H]2c3cc4c(cc3[C@@H](NC(=S)Nc3ccc(F)cc3)[C@H]3COC(=O)[C@H]23)OCO4)cc(OC)c1OC`, the result in [2], in data set [3], in [4], in [5] and in data set [6] was inactive. In addition, the Activity entry in data set [7] was “Non-toxic”.
Regarding `COc1cc([C@@H]2c3cc4c(cc3[C@@H](NC(=S)Nc3ccc(C#N)cc3)[C@H]3COC(=O)[C@H]23)OCO4)cc(OC)c1OC`, the result in data set [2], in data set [3], in [4], in [5] and in [6] was inactive.
For the compound `COc1cc([C@@H]2c3cc4c(cc3[C@@H](NC(=S)Nc3ccccc3C(F)(F)F)[C@H]3COC(=O)[C@H]23)OCO4)cc(OC)c1OC`, the 50% inhibitory concentration (IC50) in [8] is 2.34 µM; in data set [11], 12.9 µM; in data set [1] it was above 100 µM; in [12], 44.5 µM; in data set [13], 86 µM; in data set [14] it was 85.7 µM. The selectivity ratio in [9] was found to be 3.4; in data set [10] it was 19.
For `COc1cc(NC(=S)N[C@@H]2c3cc4c(cc3[C@@H](c3cc(OC)c(OC)c(OC)c3)[C@H]3C(=O)OC[C@@H]32)OCO4)cc(OC)c1`, the result in data set [2], in data set [3], in [4], in data set [5] and in [6] was inactive. Moreover, in data set [7], the Activity entry is on record as “Non-toxic”.
`COc1cc([C@@H]2c3cc4c(cc3[C@@H](NC(=S)Nc3ccc([N+](=O)[O-])cc3)[C@H]3COC(=O)[C@H]23)OCO4)cc(OC)c1OC`: the IC50 in data set [8] was determined as 7.89 µM; in data set [11] it was 53.1 µM; in data set [1] it was 44 µM; in data set [12] it was 56.7 µM; in data set [13], 69.6 µM; in [14], 31.8 µM. In addition, the selectivity ratio in data set [10] was 7.2.
On to `COc1cc([C@@H]2c3cc4c(cc3[C@@H](NC(=S)Nc3ccccc3F)[C@H]3COC(=O)[C@H]23)OCO4)cc(OC)c1OC`, for which the IC50 in data set [8] is 63.3 µM; in data set [11], above 100 µM; in data set [12], above 100 µM; in [13], 22.4 µM; in [14], above 100 µM. Moreover, the outcome in [6] was inactive.
